Source: ChEMBL document CHEMBL3621160, “Pseudosaccharin amines as potent and selective KV1.5 blockers” (Bioorg Med Chem Lett, 2015)

What was measured:
[1] = target: T1, Potassium voltage-gated channel subfamily A member 5 (Homo sapiens, UniProt P22460); test: Inhibition of human KV1.5 expressed in mouse L929 cells assessed as decrease in ultrarapid potassium current amplitude; assay type: cell-based
Outline: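 Potassium current block was measured in mouse fibroblast L929 cells expressing human KV1.5. IC50 values are means of 2-4 experiments.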

[2] = target: T1, Potassium voltage-gated channel subfamily A member 5; test: Inhibition of human KV1.5 expressed in mouse L929 cells assessed as decrease in ultrarapid potassium current amplitude relative to control; assay type: cell-based; parameters: concentration or dose not given beside the values; conditions: concentration not given here
Outline: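 Potassium current block in mouse fibroblast L929 cells expressing human Kv1.5. IC50 values are means of 2-4 experiments.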

[3] = Metabolic stability in human liver microsomes assessed as compound remaining at 3 uM after 10 mins; assay type: ADME; conditions: read-out: Stability
Outline: (§1)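 Parent compound at 3 µM was incubated 10 min in human, rat or mouse liver microsomes with appropriate co-factors. Read-out is percent of parent remaining.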

[4] = Metabolic stability in rat liver microsomes assessed as compound remaining at 3 uM after 10 mins; assay type: ADME; conditions: read-out: Stability; outline: as §1
[5] = Metabolic stability in mouse liver microsomes assessed as compound remaining at 3 uM after 10 mins; assay type: ADME; conditions: read-out: Stability; outline: as §1
Homo sapiens [6] = organism: Homo sapiens; test: Inhibition of calcium channel (unknown origin) at 10 uM relative to control
Outline: (§2)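 Calcium (ICa) and sodium (INa) currents were measured as percent inhibition at a single concentration of 10 µM. Values are means of 2-4 experiments.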

Homo sapiens [7] = organism: Homo sapiens; test: Inhibition of sodium channel (unknown origin) at 10 uM relative to control; outline: as §2
hERG (KCNH2) = hERG (KCNH2) (Homo sapiens, UniProt Q12809); test: Inhibition of human ERG at 10 uM relative to control
Chain of hERG (KCNH2) (Q12809 whole entry): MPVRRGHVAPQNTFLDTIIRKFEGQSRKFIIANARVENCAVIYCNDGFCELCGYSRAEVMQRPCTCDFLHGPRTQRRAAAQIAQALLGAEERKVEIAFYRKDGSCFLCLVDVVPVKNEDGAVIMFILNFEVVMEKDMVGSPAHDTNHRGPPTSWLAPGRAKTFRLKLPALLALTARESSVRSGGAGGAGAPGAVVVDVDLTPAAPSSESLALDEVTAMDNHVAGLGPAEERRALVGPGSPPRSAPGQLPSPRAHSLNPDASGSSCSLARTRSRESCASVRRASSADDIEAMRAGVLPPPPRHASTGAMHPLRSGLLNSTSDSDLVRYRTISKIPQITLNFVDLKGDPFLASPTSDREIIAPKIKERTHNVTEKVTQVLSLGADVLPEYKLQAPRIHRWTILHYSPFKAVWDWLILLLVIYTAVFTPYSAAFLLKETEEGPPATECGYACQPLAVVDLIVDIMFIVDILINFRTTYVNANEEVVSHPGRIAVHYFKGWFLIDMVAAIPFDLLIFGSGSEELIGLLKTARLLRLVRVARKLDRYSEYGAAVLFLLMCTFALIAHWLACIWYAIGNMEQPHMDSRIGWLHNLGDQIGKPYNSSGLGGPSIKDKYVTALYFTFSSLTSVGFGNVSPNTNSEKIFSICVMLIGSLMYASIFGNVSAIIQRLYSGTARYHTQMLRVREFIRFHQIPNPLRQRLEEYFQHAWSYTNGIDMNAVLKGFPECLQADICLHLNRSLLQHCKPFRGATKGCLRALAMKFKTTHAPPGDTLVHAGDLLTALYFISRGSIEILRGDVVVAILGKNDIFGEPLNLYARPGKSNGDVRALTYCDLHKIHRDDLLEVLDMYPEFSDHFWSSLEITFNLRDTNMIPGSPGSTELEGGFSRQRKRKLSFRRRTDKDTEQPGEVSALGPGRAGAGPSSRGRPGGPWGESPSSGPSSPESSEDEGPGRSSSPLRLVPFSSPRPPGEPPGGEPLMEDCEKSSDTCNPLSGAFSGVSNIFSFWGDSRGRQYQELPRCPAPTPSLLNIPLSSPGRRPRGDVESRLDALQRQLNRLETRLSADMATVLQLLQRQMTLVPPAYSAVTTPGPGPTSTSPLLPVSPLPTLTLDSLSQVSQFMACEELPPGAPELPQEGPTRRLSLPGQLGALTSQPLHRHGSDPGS
Outline: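 Screening panel of over 37 receptors and enzymes relevant to cardiovascular effects or toxicity. Each target was tested at a single concentration of 10 µM, with % activity reported.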

[8] = Cmax in rat at 1.6 mg/kg administered as intra-arterial infusion for 10 mins and 3.6 mg/kg, po; assay type: ADME, organism-based; parameters: route oral; conditions: in vivo
Outline: (§3)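 Rats, 3 animals per compound; values are means. Intravenous arm: intra-arterial infusion over 10 min. Oral arm: dosing by gavage. Both routes used a vehicle of 40% PEG 400, 40% water and 20% ethanol. Parameters were derived from plasma concentrations across the infusion and oral arms.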

[9] = AUC in rat at 3.6 mg/kg, po; assay type: ADME, organism-based; conditions: in vivo; outline: as §3
[10] = Half life in rat at 1.6 mg/kg administered as intra-arterial infusion for 10 mins and 3.6 mg/kg, po; assay type: ADME, organism-based; conditions: in vivo; outline: as §3
[11] = Clearance in rat at 1.6 mg/kg administered as intra-arterial infusion for 10 mins and 3.6 mg/kg, po; assay type: ADME, organism-based; conditions: in vivo; outline: as §3
[12] = Volume of distribution at steady state in rat at 1.6 mg/kg administered as intra-arterial infusion for 10 mins and 3.6 mg/kg, po; assay type: ADME, organism-based; conditions: in vivo, read-out: Vdss; outline: as §3
[13] = Oral bioavailability in rat at 3.6 mg/kg; assay type: ADME, organism-based; conditions: in vivo; outline: as §3
Rattus norvegicus [14] = test: Induction of QT interval prolongation in rat at 3 mg/kg, iv administered as infusion for 5 mins by ECG analysis; assay type: functional
Outline: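 Rats were dosed at 3 mg/Kg. Block of IKur was read as the percent change in the ECG QT interval; mean blood pressure and plasma concentration were recorded alongside. Values are means of 2-4 experiments.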

Rattus norvegicus [15] = test: Toxicity in rat assessed as increase in blood pressure at 3 mg/kg, iv administered as infusion for 5 mins; assay type: organism-based; conditions: in vivo
Outline: (§4)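 Rats were dosed at 3 mg/Kg. QT interval on ECG, mean blood pressure (% change) and plasma concentration were measured. Values are means of 2-4 experiments.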

[16] = Plasma concentration in rat at 3 mg/kg, iv administered as infusion for 5 mins; assay type: ADME, organism-based; outline: as §4
Oryctolagus cuniculus [17] = organism: Oryctolagus cuniculus; test: Induction of […] effective refractory period prolongation in rabbit; assay type: functional
Outline: (§5)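 Rabbits were dosed at 0.3, 1.0 and 3.0 mg/Kg. Effective refractory period was measured in atrium and ventricle, and blood pressure was recorded. The plasma concentration giving 20% atrial ERP prolongation (EC20) was calculated.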

Oryctolagus cuniculus [18] = organism: Oryctolagus cuniculus; test: Toxicity in rabbit assessed as effect on ventricular effective refractory period; assay type: organism-based, Cardiac ventricle; conditions: in vivo; outline: as §5
Oryctolagus cuniculus [19] = test: Toxicity in rabbit assessed as increase in blood pressure at 0.3 to 3 mg/kg; assay type: organism-based; conditions: in vivo; outline: as §5
[20] = Cmax in rabbit at 0.3 to 3 mg/kg; assay type: ADME, organism-based, Oryctolagus cuniculus; conditions: in vivo; outline: as §5

T1 sequence (P22460 whole entry): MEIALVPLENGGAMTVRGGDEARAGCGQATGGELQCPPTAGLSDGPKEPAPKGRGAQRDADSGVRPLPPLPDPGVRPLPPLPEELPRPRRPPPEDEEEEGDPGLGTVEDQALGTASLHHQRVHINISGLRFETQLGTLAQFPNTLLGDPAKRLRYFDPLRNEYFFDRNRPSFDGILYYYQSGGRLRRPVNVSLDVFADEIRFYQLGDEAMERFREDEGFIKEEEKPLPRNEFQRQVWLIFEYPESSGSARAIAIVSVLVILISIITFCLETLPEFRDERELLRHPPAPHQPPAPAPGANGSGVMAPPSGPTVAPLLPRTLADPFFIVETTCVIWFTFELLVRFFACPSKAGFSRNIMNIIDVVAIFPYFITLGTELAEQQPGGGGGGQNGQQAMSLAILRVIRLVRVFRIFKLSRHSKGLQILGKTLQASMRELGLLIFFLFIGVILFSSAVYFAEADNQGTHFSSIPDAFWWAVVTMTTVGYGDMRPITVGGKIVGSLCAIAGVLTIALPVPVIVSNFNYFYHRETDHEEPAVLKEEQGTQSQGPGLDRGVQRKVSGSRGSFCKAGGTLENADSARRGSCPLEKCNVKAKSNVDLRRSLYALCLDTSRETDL

| SMILES | IC50 [1] | inhibition [2] | remaining at 10 min, 3 µM [3] | remaining at 10 min, 3 µM [4] | remaining at 10 min, 3 µM [5] | other results |
| --- | --- | --- | --- | --- | --- | --- |
| COc1cccc2c1C(NC[C@]1(c3ccccc3)CC[C@H](NS(N)(=O)=O)CC1)=NS2(=O)=O | > 10000 nM | 18% | – | – | – | – |
| COc1cccc2snc(NCC(C)(C)c3ccccc3)c12 | 24 nM | – | 13% | – | – | – |
| CCNC(=O)N[C@H]1CC[C@](CNC2=NS(=O)(=O)c3cccc(OC)c32)(c2ccccc2)CC1 | > 10000 nM | 20% | – | – | – | – |
| CCNC(=O)O[C@H]1CC[C@](CNC2=NS(=O)(=O)c3cccc(OC)c32)(c2ccccc2)CC1 | 65 nM | – | 2% | < 1% | < 1% | – |
| COc1cccc2c1C(NC[C@]1(c3ccccc3)CC[C@H](Nc3ncccn3)CC1)=NS2(=O)=O | 47 nM | – | 6% | < 1% | < 1% | – |
| CCN(CC)S(=O)(=O)N[C@H]1CC[C@](CNC2=NS(=O)(=O)c3cccc(OC)c32)(c2ccccc2)CC1 | 52 nM | – | < 1% | < 1% | < 1% | – |
| COc1cccc2c1C(NC[C@]1(c3ccccc3)CC[C@H](NC(=O)OCC(F)(F)F)CC1)=NS2(=O)=O | 28 nM | – | 95% | 57% | 48% | inhibition (Homo sapiens [6]): 51%; inhibition (Homo sapiens [7]): 23%; inhibition at 10 µM (hERG (KCNH2)): 47% |
| CCOP(=O)(NC(=O)O[C@H]1CC[C@](CNC2=NS(=O)(=O)c3cccc(OC)c32)(c2ccccc2)CC1)OCC | > 10000 nM | 13% | – | – | – | – |
| COc1cccc2onc(NCC(C)(C)c3ccccc3)c12 | – | – | 7% | 13% | 11% | – |
| COc1cccc2c1C(NC[C@]1(c3ccccc3)CC[C@H](OC(=O)N(C)CCN(C)C)CC1)=NS2(=O)=O | > 10000 nM | 4% | – | – | – | – |
| CCS(=O)(=O)N[C@H]1CC[C@](CNC2=NS(=O)(=O)c3cccc(OC)c32)(c2ccccc2)CC1 | 60 nM | – | 75% | 67% | 30% | inhibition (Homo sapiens [6]): 14%; inhibition (Homo sapiens [7]): 7%; inhibition at 10 µM (hERG (KCNH2)): 59% |
| COc1cccc2c1C(NC[C@]1(c3ccccc3)CC[C@H](OC(=O)NS(=O)(=O)c3ccccc3)CC1)=NS2(=O)=O | > 10000 nM | 1% | – | – | – | – |
| COc1cccc2c1C(NC[C@]1(c3ccccc3)CC[C@H](OC(=O)NC3CC3)CC1)=NS2(=O)=O | 170 nM | – | 9% | 5% | < 1% | – |
| COc1cccc2c1C(NC[C@]1(c3ccccc3)CC[C@H](OC(=O)Nc3nnc(C4CC4)s3)CC1)=NS2(=O)=O | 92 nM | – | 75% | 70% | 66% | inhibition (Homo sapiens [6]): 8%; inhibition (Homo sapiens [7]): 21%; inhibition at 10 µM (hERG (KCNH2)): 17%; Cmax [8]: 0.011 µM; AUC [9]: 0.2 µM·h; half-life [10]: 2.3 h; clearance [11]: 6.8 mL/min/kg; Vd [12]: 0.9 L/kg; bioavailability [13]: 1%; Activity (Rattus norvegicus [14]): 23%; Activity (Rattus norvegicus [15]): 19%; concentration at 5 min [16]: 72 µM; EC20 (Oryctolagus cuniculus [17]): 23000 nM; Activity (Oryctolagus cuniculus [18]): Non-toxic; Activity (Oryctolagus cuniculus [19]): 6%; Cmax [20]: 23 µM |
| COc1cccc2c1C(NC[C@]1(c3ccccc3)CC[C@H](N)CC1)=NS2(=O)=O | > 10000 nM | 5% | – | – | – | – |
| COc1cccc2c1C(NC[C@]1(c3ccccc3)CC[C@@H](O)CC1)=NS2(=O)=O | > 300 nM | 14% | 98% | 73% | 73% | – |
| COc1cccc2c1C(NC[C@]1(c3ccccc3)CC[C@H](OC(=O)NCCC(F)(F)F)CC1)=NS2(=O)=O | 89 nM | – | < 1% | < 1% | 3% | – |
| COc1cccc2c1C(NC[C@]1(c3ccccc3)CC[C@H](OC(=O)NCCO)CC1)=NS2(=O)=O | > 10000 nM | 27% | – | – | – | – |
| COc1cccc2c1C(NC[C@]1(c3ccccc3)CC[C@H](OC(=O)Nc3ccc(N(C)C)cc3)CC1)=NS2(=O)=O | 30 nM | – | 2% | < 1% | < 1% | – |
| COc1cccc2c1C(NC[C@]1(c3ccccc3)CC[C@H](n3cnnn3)CC1)=NS2(=O)=O | 32 nM | – | 56% | 19% | 56% | – |
| CCOC(=O)N[C@H]1CC[C@](CNC2=NS(=O)(=O)c3cccc(OC)c32)(c2ccccc2)CC1 | 55 nM | – | 55% | 19% | – | – |
| COc1cccc2c1C(NCC(C)(C)c1ccccc1)=NC2=O | 34 nM | – | 99% | 43% | – | – |
